Source: PubChem BioAssay
Hits are enriched below; roughly 2.3% of the tested compounds scored in any of these assays.
Beta cell apopt = inhibitors of cytokine-induced beta cell apoptosis, primary screen, luminescence; 0.8% of 300,000 active; protection from apoptosis, % (test concentration not listed); INS-1E cytokine-induced death, ATP luminescence, 48 h; percent of positive-control rescue, neutral wells zero; AID 435005, 2010;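 active = Every replicate reaches about 75%, or at least half do and their mean reaches it too, limit read from the data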;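 note: 0% = cytokine-treated negative control wells and 100% = positive control rescue; higher means more ATP so stronger rescue from cytokine killing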
HIF act = HIF pathway transcriptional activators, primary screen, cell-based, U2OS HRE-luciferase, luminescence | U2OS HRE-luciferase reporter; normalized: DMSO 0%, desferrioxamine 100% | activation, % at 7.5 µM (by protocol) | 0.32% of 300,000 active | AID 1910, 2009;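 active = mean activation of at least 10% of the iron chelator positive control signal, with at least half of replicates also reaching 10%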
T cruzi repl = inhibitors of intracellular T. cruzi growth, primary screen, luminescence, NIH3T3 host cells; T. cruzi beta-gal in NIH3T3, 90 h; inhibition, % (concentration not given with the values); 1.4% of 300,000 active;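 active = mean inhibition across valid replicates above about 55%, limit read from the data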;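 note: signal also drops with host cell toxicity which is not excluded here; 0% = plate median of DMSO wells and 100% = zero luminescence signal; higher percent means less beta-gal luminescence so fewer parasites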
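Incubation – ≥90 h infection period, 3 h prior cell attachment · System – NIH/3T3 fibroblasts plus reporter T. cruzi · Doses – compound pinned at 50 nL/well, DMSO · Read-out basis – percent inhibition of parasite-derived β-gal signal · Signal – luminescent β-galactosidase signal after 60 min lysis · Also added – 5000 T. cruzi trypomastigotes/well · Medium – Low-serum DMEM with 2% FBS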
KLF5 inh = KLF5 expression inhibitors, primary screen, DLD-1 cells, luminescence; DLD-1 KLF5 promoter-luciferase reporter; inhibition, % at 5 µM; 0.23% of 290,000 active;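 active = inhibition above a per-plate limit of that plate's mean compound inhibition plus 3 SD, cut at about 60% in these data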;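 note: 0% = DMSO wells and 100% = LY294002 at 200 µM; higher means less KLF5 promoter-driven luciferase light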
A1 inh = caspase 3/7 activation in MEF A1-2A-BIM cells, primary screen, A1 inhibitor project, cell-based, luminescence, HTS | Caspase-Glo 3/7 luminescence, 3 h; percent of clofoctol response, vehicle zero | caspase activation, % (concentration not given with the values) | 0.066% of 330,000 active | AID 2462, 2010;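 active = over half of replicate activation scores above 10%, or exactly half above 10 with the replicate mean above 10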
The depositor's hits bear a star.

Cc1ccc(-c2cc(-c3ccccc3)cc(-c3ccccc3)[n+]2-c2ccccc2)cc1 was read as Beta cell apopt 121*, HIF act -1, T cruzi repl 49 and A1 inh 0.
COc1ccccc1-n1c(-c2ccccc2F)nc2ccccc2c1=O was read as HIF act -1, T cruzi repl 7 and A1 inh 1.
For Clc1ccc(NC2=NCCCS2)cc1Cl the results were Beta cell apopt -6, HIF act 0, T cruzi repl 55*, KLF5 inh -13 and A1 inh -2.
For Cc1ccc(NC2=NCCCS2)cc1Cl the results were Beta cell apopt -4, HIF act 0, T cruzi repl 33, KLF5 inh -18 and A1 inh 0.
For c1ccc(-c2cc(-c3ccccc3)[n+](-c3ccccc3)c(-c3ccccc3)c2)cc1 the results were Beta cell apopt 113*, HIF act 1, T cruzi repl 42, KLF5 inh 39 and A1 inh 3.
`Cc1ccc(-c2cc(-c3ccc(C)cc3)[n+](-c3ccc(C(=O)[O-])cc3)c(-c3ccc(C)cc3)c2)cc1` gave Beta cell apopt 98*, HIF act -1, T cruzi repl 41 and A1 inh 0.
Screening O=[N+]([O-])c1cc(Cl)c(O)c(-[n+]2c(-c3ccccc3)cc(-c3ccccc3)cc2-c2ccccc2)c1 returned Beta cell apopt 14, HIF act -1, T cruzi repl 24, KLF5 inh -12 and A1 inh 0.
Screening CC1=NCCc2c1[nH]c1ccccc21 returned Beta cell apopt 0, HIF act 0, T cruzi repl 25, KLF5 inh -4 and A1 inh 0.
Screening CCCCCn1c(=O)c(C(=O)NCc2ccccc2Cl)c(O)c2ccccc21 returned Beta cell apopt 101*, HIF act 1, T cruzi repl -56, KLF5 inh -24 and A1 inh 0.
Screening CSc1ncc(/C=C2/C(=O)NC(=O)N(c3ccc(Cl)cc3)C2=O)cn1 returned KLF5 inh -13.
For COC(=O)C1=C(c2cc3ccccc3s2)C[C@@H]2CC[C@H]1N2C(=O)NCc1ccc(C(F)(F)F)cc1 the results were Beta cell apopt -1, HIF act 0, T cruzi repl 57* and A1 inh 0.
Screening ClCCN1CCN(c2ccnc3cc(Cl)ccc23)CC1 returned Beta cell apopt -1, HIF act -18, T cruzi repl 9, KLF5 inh -31 and A1 inh 0.
For COC(=O)C1=C(c2cc3ccccc3s2)C[C@@H]2CC[C@H]1N2C(=O)NCC1CC1 the results were HIF act 0, T cruzi repl 5 and A1 inh -1.
`CC12CC[C@H]3[C@@H](CCC4(O)C[C@H](O)CCC34/C=N/NC(=O)c3ccccc3Cl)C1(O)CCC2C1=CC(=O)OC1` (stereo partly drawn) gave Beta cell apopt -3, HIF act 0, T cruzi repl -3, KLF5 inh -38 and A1 inh -1.
Screening CCCCn1c(=O)c(C(=O)NCc2ccc(Cl)cc2)c(O)c2ccccc21 returned HIF act 1, T cruzi repl 22, KLF5 inh -6 and A1 inh 1.
Cc1ccc(-c2cc(-c3ccc(C)cc3)[n+](-c3ccccc3)c(-c3ccc(C)cc3)c2)cc1 was read as Beta cell apopt 122*, HIF act -1, T cruzi repl 49 and A1 inh -1.
COP(=O)(OC)C1(O)C(=O)Nc2ccc(Br)cc21 (stereo not drawn) was read as HIF act 0, T cruzi repl -14, KLF5 inh -10 and A1 inh -1.
CN(C)c1ccc(-[n+]2c(-c3ccccc3)cc(-c3ccccc3)cc2-c2ccccc2)cc1 was read as HIF act 0, T cruzi repl 61* and KLF5 inh 60.
